Data from ChEMBL document CHEMBL1138345, “Scouting human A3 adenosine receptor antagonist binding mode using a molecular simplification approach: from triazoloquinoxaline to a pyrimidine skeleton as a key study” (J Med Chem, 2007).

Key:
[1] = target: T1, Adenosine receptor A1 (Homo sapiens) (UniProt P30542); assay: Displacement of [3H]DPCPX from human adenosine A1 receptor expressed in CHO cell membranes at 1 uM
T1 sequence (whole entry): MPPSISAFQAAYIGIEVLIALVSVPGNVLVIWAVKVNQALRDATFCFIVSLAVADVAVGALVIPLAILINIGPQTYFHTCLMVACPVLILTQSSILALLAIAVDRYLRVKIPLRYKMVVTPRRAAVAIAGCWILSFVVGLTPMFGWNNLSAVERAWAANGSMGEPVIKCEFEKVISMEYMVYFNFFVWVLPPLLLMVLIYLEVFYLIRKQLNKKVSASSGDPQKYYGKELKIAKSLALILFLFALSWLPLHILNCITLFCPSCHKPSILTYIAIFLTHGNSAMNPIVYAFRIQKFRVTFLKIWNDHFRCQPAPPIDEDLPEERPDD
In short: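 hA1 CHO membranes (50 µg protein) with 1 nM [³H]DPCPX in 50 mM Tris HCl pH 7.4, 120 min at 25 °C; nonspecific binding with 10 µM CHA; glass-fiber filtration, scintillation counting; % inhibition at 1 µM test compound.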

[2] = target: Adenosine receptor A2a (Homo sapiens) (UniProt P29274); assay: Displacement of [3H]ZM-241385 from human adenosine A2A receptor expressed in CHO cell membranes at 1 uM
Adenosine receptor A2a (Homo sapiens), sequence (P29274 whole entry): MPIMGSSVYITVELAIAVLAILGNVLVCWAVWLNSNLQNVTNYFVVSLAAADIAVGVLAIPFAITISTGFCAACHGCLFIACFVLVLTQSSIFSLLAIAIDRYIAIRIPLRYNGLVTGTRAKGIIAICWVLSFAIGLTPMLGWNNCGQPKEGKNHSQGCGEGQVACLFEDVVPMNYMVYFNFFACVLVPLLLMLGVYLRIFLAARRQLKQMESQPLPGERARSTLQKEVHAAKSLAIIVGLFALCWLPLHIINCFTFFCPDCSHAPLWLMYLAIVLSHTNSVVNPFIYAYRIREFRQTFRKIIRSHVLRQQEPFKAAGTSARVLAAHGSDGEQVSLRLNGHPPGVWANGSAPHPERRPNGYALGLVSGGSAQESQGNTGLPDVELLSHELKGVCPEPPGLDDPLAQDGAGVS
In short: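 Binding of 1 nM [³H]ZM-241385 to hA2A CHO membranes (50 µg protein) in 50 mM Tris HCl, 10 mM MgCl₂, pH 7.4, 60 min at 4 °C; nonspecific binding with 1 µM ZM-241385; filtration and counting; % inhibition at 1 µM test compound.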

[3] = target: T2, Adenosine receptor A2b (Homo sapiens) (UniProt P29275); assay: Antagonist activity at human adenosine A2B receptor expressed in CHO cells assessed as inhibition of NECA-stimulated cAMP levels at 1 uM; type: functional, cell-based
T2 sequence (whole entry): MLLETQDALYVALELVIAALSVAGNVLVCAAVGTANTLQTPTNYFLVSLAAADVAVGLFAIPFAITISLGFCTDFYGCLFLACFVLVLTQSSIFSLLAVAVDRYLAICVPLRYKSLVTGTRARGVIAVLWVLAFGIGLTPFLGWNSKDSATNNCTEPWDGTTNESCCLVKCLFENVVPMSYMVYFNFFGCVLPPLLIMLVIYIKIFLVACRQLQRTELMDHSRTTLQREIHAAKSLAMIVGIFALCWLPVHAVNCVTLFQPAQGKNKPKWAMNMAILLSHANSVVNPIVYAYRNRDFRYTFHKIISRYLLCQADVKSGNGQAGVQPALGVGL
In short: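 Stably transfected hA2B CHO cells, 1 × 10⁶ cells/assay, preincubated 10 min at 37 °C, pH 7.4, with adenosine deaminase 2 IU/ml and Ro 20-1724 as phosphodiesterase inhibitor. Stimulated by 200 nM NECA; test compound at 1 µM. Stopped with cold 6% TCA; cAMP measured by [³H]cAMP competition protein binding with beef adrenal binding protein. Reported as % inhibition.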

[4] = target: T3, Adenosine receptor A3 (Homo sapiens) (UniProt P0DMS8); assay: Displacement of [125I]ABMECA from human adenosine A3 receptor expressed in CHO cell membranes at 1 uM
T3 sequence (whole entry): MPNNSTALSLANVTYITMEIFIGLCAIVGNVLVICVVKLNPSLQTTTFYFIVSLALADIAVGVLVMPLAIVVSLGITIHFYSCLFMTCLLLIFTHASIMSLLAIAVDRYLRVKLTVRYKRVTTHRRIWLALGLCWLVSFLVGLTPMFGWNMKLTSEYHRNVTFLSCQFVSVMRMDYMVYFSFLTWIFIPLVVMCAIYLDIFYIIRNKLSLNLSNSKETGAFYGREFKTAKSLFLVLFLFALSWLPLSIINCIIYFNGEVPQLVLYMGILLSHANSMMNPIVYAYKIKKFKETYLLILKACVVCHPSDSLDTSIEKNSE
In short: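 Competition at hA3 CHO membranes (50 µg protein) against 0.5 nM [¹²⁵I]AB-MECA, Tris HCl/MgCl₂/EDTA buffer pH 7.4, 120 min at 4 °C; nonspecific binding with 1 µM AB-MECA; test compound at 1 µM; % inhibition of binding.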

Adenosine receptor A3 [5] = target: T4, Adenosine receptor A3 (Homo sapiens, UniProt P0DMS8); assay: Displacement of [125I]ABMECA from human adenosine A3 receptor expressed in CHO cell membranes
T4 sequence (P0DMS8 whole entry): T3 sequence (whole entry)
In short: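 hA3 CHO membranes, 50 µg protein, with 0.5 nM [¹²⁵I]AB-MECA in 50 mM Tris HCl, 10 mM MgCl₂, 1 mM EDTA, pH 7.4. At least 6–8 ligand concentrations, 120 min at 4 °C. Nonspecific binding with 1 µM AB-MECA. Filtration, counting. Ki via Cheng–Prusoff from IC50; means ± SEM of four assays, each in duplicate.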

Adenosine receptor A3 [6] = target: T4, Adenosine receptor A3; assay: Activity at human adenosine A3 receptor expressed in CHO cells assessed as antagonism of Cl-IB-MECA-inhibited cAMP production; type: functional, cell-based
In short: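 CHO cells stably expressing hA3, washed, trypsinized, 1 × 10⁶ cells/assay, preincubated 10 min at 37 °C in buffered salt–glucose medium (pH 7.4) with adenosine deaminase 2 IU/ml and Ro 20-1724. Forskolin 1 µM plus Cl-IB-MECA 100 nM. Stopped with cold 6% TCA, ether-extracted, cAMP by [³H]cAMP competition protein binding. IC50 from sigmoid nonlinear regression; means ± SEM of four experiments.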

Row | SMILES | Activity [1] | Activity [2] | inhibition [3] | Activity [4] | Ki (Adenosine receptor A3 [5]) | IC50 (Adenosine receptor A3 [6])
1 | O=C(Nc1ccc(Br)cc1)c1nc(=O)[nH]c2ccccc12 | 3% | 1% | 2% | – | – | –
2 | Nc1nc(C(=O)NC2CCCCC2)c2ccccc2n1 | 2% | 3% | 1% | 21% | – | –
3 | O=C(Nc1ccccc1)c1cc(=O)[nH]c2ccccc12 | 1% | 1% | 2% | 38% | – | –
4 | Nc1cc(C(=O)Nc2ccccc2)c2ccccc2n1 | 1% | 2% | 5% | 6% | – | –
5 | O=C(Nc1nc(C(=O)Nc2ccccc2)c2ccccc2n1)c1ccccc1 | 7% | 10% | 3% | – | 182 nM | –
6 | O=C(Nc1ccccc1)c1[nH]c(=O)nc2ccccc12 | – | – | – | – | 50 nM | 238 nM
7 | CC(=O)Nc1nc(C(=O)Nc2ccccc2)c2ccccc2n1 | 25% | 7% | 5% | – | 25.3 nM | 140 nM
8 | Cc1ccc(NC(=O)c2[nH]c(=O)nc3ccccc23)cc1 | – | – | – | – | 26.7 nM | –
9 | O=C(Nc1ccc(Br)cc1)c1[nH]c(=O)nc2ccccc12 | – | – | – | – | 27.2 nM | –
10 | O=C(Nc1ccccc1)c1nc(=O)[nH]c2ccccc12 | 22% | 1% | 4% | – | – | –
11 | COc1ccc(NC(=O)c2ccnc(N(C(=O)c3ccccc3)C(=O)c3ccccc3)n2)cc1 | 5% | 1% | 3% | 14% | – | –

Now from value to compound:

Row | Activity [1] | Activity [2] | inhibition [3] | Activity [4] | Ki (Adenosine receptor A3 [5]) | IC50 (Adenosine receptor A3 [6]) | SMILES
12 | 3% | 6% | 3% | 15% | – | – | COc1ccc(NC(=O)c2ccnc(N)n2)cc1
13 | 40% | 17% | 5% | – | 350 nM | – | Nc1nc(C(=O)Nc2ccccc2)c2ccccc2n1
14 | 1% | 1% | 2% | – | 550 nM | – | Nc1nc(C(=O)Nc2ccc(Br)cc2)c2ccccc2n1
15 | 3% | 5% | 4% | – | 98.3 nM | – | Cc1ccc(NC(=O)c2nc(N)nc3ccccc23)cc1
16 | 6% | 6% | 2% | 22% | – | – | COc1ccc(NC(=O)c2ccnc(NC(=O)c3ccccc3)n2)cc1
17 | – | – | – | – | 19.5 nM | 125 nM | COc1ccc(NC(=O)c2[nH]c(=O)nc3ccccc23)cc1
18 | 2% | 3% | 3% | 1% | – | – | COc1ccc(NC(=O)c2cc(N)nc3ccccc23)cc1
19 | 4% | 1% | 9% | – | – | – | COc1ccc(NC(=O)c2nc(=O)[nH]c3ccccc23)cc1
20 | 4% | 1% | 3% | 26% | – | – | COc1ccc(NC(=O)c2cc(=O)[nH]c3ccccc23)cc1
21 | 21% | 2% | 2% | – | – | – | Cc1ccc(NC(=O)c2nc(=O)[nH]c3ccccc23)cc1
22 | 8% | 6% | 23% | – | 87.5 nM | – | COc1ccc(NC(=O)c2nc(N)nc3ccccc23)cc1
